Key:
Assay type in all cases: functional
[1] = Ratio of intensity of phosphorylation of phosphorylated eIF2a to the intensity of the total eIF2a was determined
In short: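 Cells exposed to drug at 5 µM; extracts analysed by Western blot with phospho-Ser51-specific rabbit anti-eIF2a and mouse monoclonal total eIF2a antibodies, quantified by infrared imaging. Phospho/total eIF2a intensity ratio normalized to DMSO; TRO positive, DMSO negative control; mean ± SD of three determinations.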

[2] = system: A549; assay: Inhibition of human lung cancer cell line (A549) growth by 50% in sulforhodamine-B assay
In short: (§1)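 Human A549 lung cancer cells; growth inhibition read by sulforhodamine B assay, staining cellular protein content. GI50 taken as concentration needed to inhibit 50% of cell proliferation. DMSO negative control, troglitazone (TRO) positive control; mean ± SD from three determinations.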

[3] = system: A549; assay: Inhibition of human lung cancer cell line (A549) by 50% in sulforhodamine B assay; in short: as §1

| SMILES | Ratio [1] | GI50 [2] [µM] | GI50 [3] [µM] |
| --- | --- | --- | --- |
| COc1ccc(OCc2ccccc2)c(/C=C2\SC(=O)NC2=O)c1 | 0.98 | 14 |  |
| COc1ccc(OCc2ccccc2)c(/C=C2\SC(=S)NC2=O)c1 | 0.94 | 7 |  |
| O=C1NC(=O)/C(=C/c2cc(-c3ccccc3)ccc2OCc2ccccc2)S1 | 0.76 | 2 |  |
| O=C1NC(=O)/C(=C/c2cc(F)ccc2OCc2ccccc2)S1 | 0.72 | 4 |  |
| Cc1ccc(OCc2ccccc2)c(/C=C2\SC(=O)NC2=O)c1 | 1.94 | 8 |  |
| CC(C)(C)c1ccc(OCc2ccccc2)c(/C=C2\SC(=S)NC2=O)c1 | 1.97 | 7 |  |
| O=C1NC(=O)/C(=C/c2ccccc2OCc2ccccc2)S1 | 0.92 | 35 |  |
| Cc1c(C)c2c(c(C)c1O)CCC(C)(COc1ccc(CC3SC(=O)NC3=O)cc1)O2 (stereo not given) [TROGLITAZONE] | 2.12 |  | 15 |
| CC(C)(C)c1ccc(-c2ccc(OCc3ccccc3)c(/C=C3\SC(=O)NC3=O)c2)cc1 | 1.16 | 2 |  |
| O=C1NC(=S)S/C1=C\c1cc(N2CCCCC2)ccc1OCc1ccccc1 | 0.75 | 3 |  |
| Cc1ccc(OCc2ccccc2)c(/C=C2\SC(=S)NC2=O)c1 | 4.15 | 6 |  |
| CC(C)(C)c1ccc(-c2ccc(OCc3ccccc3)c(/C=C3\SC(=S)NC3=O)c2)cc1 | 1.37 | 2 |  |
| O=C1NC(=S)S/C1=C\c1cc([N+](=O)[O-])ccc1OCc1ccccc1 | 3.49 | 5 |  |
| O=C1NC(=O)/C(=C/c2cc(Cl)ccc2OCc2ccccc2)S1 | 4.52 | 5 |  |
| O=C1NC(=S)S/C1=C\c1cc(F)ccc1OCc1ccccc1 | 5.02 | 9 |  |
| O=C1NC(=S)S/C1=C\c1cc(Br)ccc1OCc1ccccc1 | 1.4 | 7 |  |
| O=C1NC(=S)S/C1=C\c1cc(Cl)ccc1OCc1ccccc1 | 1.76 | 5 |  |
| O=C1NC(=S)S/C1=C\c1ccccc1OCc1ccccc1 | 1.17 | 13 |  |
| O=C1NC(=S)SC1Cc1cc(Cl)ccc1OCc1ccccc1 (stereo not given) | 1.25 | 29 |  |
| O=C1NC(=S)S/C1=C\c1cc(N2CCOCC2)ccc1OCc1ccccc1 | 0.92 | 5 |  |
| O=C1NC(=O)/C(=C/c2cc([N+](=O)[O-])ccc2OCc2ccccc2)S1 | 0.89 | 14 |  |
| CC(C)(C)c1ccc(OCc2ccccc2)c(CC2SC(=O)NC2=O)c1 (stereo not given) | 0.79 |  | 12 |
| O=C1NC(=S)S/C1=C\c1cc(-c2ccccc2)ccc1OCc1ccccc1 | 2.35 | 4 |  |
| CC(C)(C)c1ccc(OCc2ccccc2)c(/C=C2\SC(=O)NC2=O)c1 | 6.98 | 2 |  |
| O=C1NC(=O)/C(=C/c2cc(Br)ccc2OCc2ccccc2)S1 | 4.05 | 5 |  |

Source: ChEMBL document CHEMBL1138002, “Synthesis and biological evaluation of thiazolidine-2,4-dione and 2,4-thione derivatives as inhibitors of translation initiation” (2004)
